This data set in a line: Toxicity liver stage against HepG2, at 10uM. Format: cell-based. On the set-up: test concentration 10 uM, cell line HepG2-A16-CD81EGFP. Conditions: human, HepG2-A16-CD81EGFP cells; read-out: INHIBITION
The method, boiled down: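 Uninfected HepG2-A16-CD81EGFP cells, 3 × 10^3 per well, 1536-well, plated on prespotted compound at 10 μM final, parasite-free screening media added to match infected plates; puromycin 10 μM positive, DMSO 0.5% negative; run in parallel with 48 h PbLuc assay at 37 °C, 5% CO2; viability by CellTiter-Glo luminescence, normalized to controls.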
Turning to `Cc1cc(=O)[nH]cc1C(=O)N1Cc2ccccc2N(C)CC1C` (stereo unspecified), the cytotoxicity at 10 µM came out at 0.305%.
Regarding `CCc1nnc(NC(=O)c2c3c(nn2C2CCS(=O)(=O)C2)CCC3)s1` (stereo unspecified), the cytotoxicity at 10 µM is -4.28%.
`O=C(c1cc(C2CC2)[nH]n1)N1CCN(Cc2ccc3c(c2)OCO3)CC1`: the cytotoxicity at 10 µM is -2.32%.
As for `Cc1cccc(CN2C(=O)CC[C@@H]3[C@H]2CCN3CC2CCOCC2)n1`, the figure is 5.89%; as for `Cc1cnc(CN2C[C@H]3CC(Oc4ccccc4)C[C@H]3C2)cn1` (stereo partly specified), -24.3%.
Consider `CCOc1ncccc1CNC(=O)Nc1ccc(OC)c(OC)c1`, for which the cytotoxicity at 10 µM is -3.82%.
Turning to `Cc1cccc(N2CC3(CCN(c4nncs4)C3)CC2=O)c1` (stereo unspecified), the cytotoxicity at 10 µM was 0.179%.
On to `Cc1noc(CCCNC(=O)N2CCc3ccccc3C2CO)n1` (stereo unspecified), for which the cytotoxicity at 10 µM turned out to be 8.69%.
Turning to `Cc1cc(CN(C)Cc2ccccc2N2CCCCC2)n[nH]1`, the cytotoxicity at 10 µM was -2.98%.
Take `O=C(O)C1(Oc2ccc3ccccc3c2)CCN(c2ncccn2)CC1`: the cytotoxicity at 10 µM was found to be 1.46%.
Regarding `Cc1nc(NC(C)C)nc2c1CN(Cc1cccs1)CC2`, the cytotoxicity at 10 µM was 0.718%.
With `CC(C)c1nc(CN2CCC(c3ccnn3CCO)CC2)no1`, the cytotoxicity at 10 µM was -5.71%.
As for `CC(=O)N1CCCCCC1C1CCN(Cc2nc(C3CC3)no2)CC1` (stereo unspecified), the figure is -56.4%.
On to `CC(Cn1cccn1)NC(=O)Nc1nnc(C2CC2)s1` (stereo unspecified), for which the cytotoxicity at 10 µM was -1.71%.
Regarding `COCCC(=O)Nc1ccnc(Oc2ccccc2)c1`, the cytotoxicity at 10 µM amounted to 7.85%.
For the compound `CN1C[C@@H](COCC2CC2)[C@H]2CCN(Cc3ccco3)CC[C@H]2C1=O`, the cytotoxicity at 10 µM was -4.6%.
For the compound `Cc1nc[nH]c1-c1nc2cc(S(=O)(=O)N3CCCC3)ccc2n1C`, the cytotoxicity at 10 µM was -14.2%.
Regarding `CC(C)CC(=O)NCCn1nc(C2CCNC2)c2cccnc21` (stereo unspecified), the cytotoxicity at 10 µM is -25%.
With `Cc1ncnc2c1CCN(C(=O)CN(C)C)CC2`, the cytotoxicity at 10 µM was 0.964%.
As to `CC(=O)N(C)Cc1ccccc1NCc1c(C)noc1C`, the cytotoxicity at 10 µM came out at 5.76%.
`Cc1cn(-c2ccccc2)nc1NS(=O)(=O)c1ccc(C(=O)O)cc1`: the cytotoxicity at 10 µM was -5.51%.
In the case of `Cc1csc(C2CCCCN2C(=O)c2cnn3ccc(C)nc23)n1` (stereo unspecified) it was -5.85%; in that of `CC(=O)N1CCN([C@@H]2CC[C@@H](NC(=O)c3cc(C)cs3)[C@H]2O)CC1`, 6.02%; in that of `C[C@H]1C[C@H]2CN(C(=O)CCOc3ccccc3)CC[C@H]2O1`, -69.3%.
Regarding `CNS(=O)(=O)c1cccc(C(C)NCc2ccco2)c1` (stereo unspecified), the cytotoxicity at 10 µM was found to be 4.61%.
`COc1ccc(CC(=O)N2CC[C@@H]3[C@H](CC2)N(C)CCS3(=O)=O)cc1`: the cytotoxicity at 10 µM was -104%.
`Cc1ccc(C(=O)NCC(O)CN2CCCC2=O)c(C)c1` (stereo unspecified): the cytotoxicity at 10 µM was -6.68%.
On to `CS(=O)(=O)c1ccc2c(c1)N(C(=O)Cc1ccc(F)cc1)CCC2`, for which the cytotoxicity at 10 µM was 9.95%.
Take `CCc1cc(NCc2ccc(-n3cncn3)c(C)c2)n(C)n1`: the cytotoxicity at 10 µM was -52.6%.
In the case of `COc1ccc(C(=O)N2CCCC3(CCCC(=O)N3C)C2)cc1` (stereo unspecified), the cytotoxicity at 10 µM was -10.1%.
With `Cc1cc(C)nc(N2CCCC2c2[nH]ncc2C(=O)N(C)C)n1` (stereo unspecified), the cytotoxicity at 10 µM is -1.51%.
In the case of `Cc1cc(C)n(CC2CCCCN2CC(=O)N(C)Cc2ccco2)n1` (stereo unspecified), the cytotoxicity at 10 µM was -9.75%.
As to `c1csc(-c2nc(CN3CCCC3Cn3cncn3)co2)c1` (stereo unspecified), the cytotoxicity at 10 µM is -11.5%.
Take `Cc1ccc(OCC(C)NS(=O)(=O)Cc2ccon2)cc1` (stereo unspecified): the cytotoxicity at 10 µM was -4.84%.
As for `CN(C)C(=O)N1CCN(C(=O)c2ccccc2)CC2(CNC(=O)C2)C1` (stereo unspecified), the figure is 7.19%; as for `NC(=O)c1cn(CC2CC2)c(C2CC2)n1`, 0.524%.
Consider `NCC1Cc2cc(-c3nccc(N4CCC(O)CC4)n3)cc(Cl)c2O1` (stereo unspecified), for which the cytotoxicity at 10 µM was -4.33%.
On to `Cc1nc(-c2ccccc2)sc1CSC(C)C(N)=O` (stereo unspecified), for which the cytotoxicity at 10 µM was -6.55%.
Turning to `Cc1cc(=O)n2c(n1)SCC2CC(=O)NCc1cc(-c2ccco2)on1` (stereo unspecified), the cytotoxicity at 10 µM was -15.6%.
On to `CN(C)C(=O)CN1CCOCC2(C1)CN(c1ncc(F)cn1)CCO2` (stereo unspecified), for which the cytotoxicity at 10 µM was -6.69%.
As for `Cc1ccc(-n2nnc(CC(=O)N3CCSCC3)c2C)cc1`, the figure is -13.1%; as for `Cn1cc(C(C)(O)CNc2ccc(Cl)c(C#N)n2)cn1` (stereo unspecified), 3.97%; as for `CN(C)Cc1ccnc(C2CCCN2Cc2ccncc2)n1` (stereo unspecified), 1.36%.
Regarding `COCCn1/c(=N\C(=O)CN(C)S(C)(=O)=O)sc2cccc(F)c21`, the cytotoxicity at 10 µM was -11.5%.
As to `CC(C)CNC(=O)c1ccc2c(=O)n(-c3ccccc3)cnc2c1`, the cytotoxicity at 10 µM is -5.52%.
`N#Cc1ccc(N2CCC3(CCCN(c4ccccn4)C3)C2)nc1` (stereo unspecified): the cytotoxicity at 10 µM worked out at 15.6%.
As to `Cc1oc(-c2cccc(F)c2F)nc1CN(C)CCO`, the cytotoxicity at 10 µM is -9.49%.
For `CC(=O)c1ccc(OCC(C)O)cc1O` (stereo unspecified), the cytotoxicity at 10 µM is -8.02%.
As for `O=C(NCC(F)(F)F)C1=NOC2(CCCNC2)C1` (stereo unspecified), the figure is 2.16%; as for `O=C(NCc1ccccn1)NC1CCOc2ccccc21` (stereo unspecified), -8.99%.
Regarding `CCOc1cc(CN(C)CCOC)ccc1OC(F)F`, the cytotoxicity at 10 µM is -13.7%.
In the case of `COc1cc(C(=O)N2CCCC(c3cc(C)[nH]n3)C2)ccc1C` (stereo unspecified) it was -17.5%; in that of `Fc1cnc(N2CC[C@@H](N3CCOCC3)[C@@H]2Cc2cccnc2)nc1`, 11.7%; in that of `CCC(CC)CN1CCC2(CCC(=O)N2OCc2ccccc2F)CC1`, 6.69%.
Take `COCC1Cn2nnc(-c3cnn(C)c3)c2CN1Cc1ccc(C)s1` (stereo unspecified): the cytotoxicity at 10 µM is -10.5%.
As for `O=C(NCCc1ccn(-c2ccc(F)cc2)n1)C1CCCO1` (stereo unspecified), the cytotoxicity at 10 µM is -0.198%.
As for `CN(C)C(=O)N1CCN(C(=O)C(c2ccccc2F)N(C)C)CC1` (stereo unspecified), the cytotoxicity at 10 µM is -0.665%.
As for `CCN1CCCC(c2c(-c3ccccc3)ncn2CCCO)C1` (stereo unspecified), the figure is -3.41%.
As for `Cc1nc(COCc2nc3c(o2)CN(C(=O)c2ccc[nH]2)C3)cs1`, the cytotoxicity at 10 µM was 0.657%.
For `CCN(CC(=O)NCCc1nc(C)no1)Cc1ccc(Cl)cc1`, the cytotoxicity at 10 µM came to 2.27%.
On to `COC(=O)Cn1c(=O)[nH]c2cn(-c3ccc(Br)cc3)c(=O)n21`, for which the cytotoxicity at 10 µM was determined as 1.4%.
Regarding `Cn1ccnc1CN1CCCN(C(=O)c2ccc3c(c2)OCO3)CC1`, the cytotoxicity at 10 µM was -6.61%.
For the compound `CC(C)(C)c1nnc2n1C(C(=O)N1CCCC1)CC2` (stereo unspecified), the cytotoxicity at 10 µM came out at 1.61%.
As for `c1cnnc(N2CCCC2CNCc2nc(-c3cccs3)no2)c1` (stereo unspecified), the figure is -7.69%; as for `O=C(NCC(Cc1cccc(F)c1)N1CCCC1=O)C1CCCC1` (stereo unspecified), 1.39%; as for `CC(C)(C)C(=O)NC(c1nccs1)C1CCN(CC2CCCCC2)CC1` (stereo unspecified), 6.5%.
Regarding `O=C(CC1=CSC2=NCCCN12)N1CCCCCC1c1ccco1` (stereo unspecified), the cytotoxicity at 10 µM stood at 10%.
`O=c1cc(N2CCCCC2)cnn1C[C@H](O)CO`: the cytotoxicity at 10 µM came out at 2.04%.
With `C[C@@H]1CN(C2(C(=O)N3CCNCC3)Cc3ccccc3C2)C[C@H](C)O1`, the cytotoxicity at 10 µM is -4.17%.
For `NC(=O)CC1CC2(CCNCC2)c2cc(F)ccc21` (stereo unspecified), the cytotoxicity at 10 µM is -107%.
Turning to `COC(=O)CCn1ccc(=O)c2ccc(OC)cc21`, the cytotoxicity at 10 µM came out at 17.1%.
For `Cc1nnc2n1CCN(C(C(N)=O)c1ccc(F)cc1)C2` (stereo unspecified), the cytotoxicity at 10 µM is -13.5%.
On to `Cc1ncsc1C(=O)N1CC(C)Sc2ccccc21` (stereo unspecified), for which the cytotoxicity at 10 µM was -0.663%.
Take `Cc1ccsc1[C@@H]1CCN(C(=O)c2cc3ccccc3[nH]2)C[C@H]1O`: the cytotoxicity at 10 µM is 29%.
With `Cc1nn(C)c(C)c1C1CCCN1C(=O)CCCc1ccccn1` (stereo unspecified), the cytotoxicity at 10 µM came out at 2.43%.
With `Cc1ccc(NC2CCN(C(=O)c3ccc(C(N)=O)s3)CC2)nn1`, the cytotoxicity at 10 µM worked out at 1.8%.
As to `Cc1csc(CCNC(=O)c2ccc(N(C)C)c(F)c2)n1`, the cytotoxicity at 10 µM is 7.15%.
In the case of `Cc1ncc(CN2CC[C@@](C)(O)[C@H](Oc3cccc(F)c3)C2)cn1` it was -13.4%; in that of `Cc1ccc(C(=O)N2CC[C@H](Oc3cccnc3C)[C@@H](O)CC2)s1`, -5.58%; in that of `Cc1nonc1NC(=O)CCn1cc(Br)ccc1=O`, 0.297%.
Take `COc1ccc(CN(Cc2cncn2C)CC2CCCO2)cc1OC` (stereo unspecified): the cytotoxicity at 10 µM is -3.06%.
For `CCOc1ccc(OCCN2CCC(N3CCNC3=O)CC2)cc1`, the cytotoxicity at 10 µM was determined as 41.3%.
In the case of `Cc1cccc(C(C)(C)NC(=O)CS(=O)(=O)CC(C)C)c1`, the cytotoxicity at 10 µM stood at 0.927%.
Consider `CS(=O)(=O)NC[C@]12COC[C@H]1CN(CCc1ccccc1)C2`, for which the cytotoxicity at 10 µM amounted to 12.3%.
For the compound `Cc1cc(-c2cnc(N3CCC(O)CC3)nc2-c2cccnc2C)on1`, the cytotoxicity at 10 µM was -25.2%.
As for `CS(=O)(=O)NCCC(=O)N1Cc2cnc(-c3ccccc3)nc2C1`, the figure is -4.65%.
Take `CCS(=O)(=O)N1CCO[C@H]2[C@H](OCC3CCCC3)CC[C@@H]21`: the cytotoxicity at 10 µM is -9.6%.
In the case of `Nc1nc(CCCNC(=O)c2ccccc2C2CCNC2)cs1` (stereo unspecified) it was -3.06%; in that of `O=S1(=O)CCC(n2nc(COc3ccccc3)nc2-c2cnccn2)C1` (stereo unspecified), -4.64%; in that of `CC(C)Nc1cccc(CNC(=O)N2CCCC2)c1`, 1.98%.
For the compound `CN1CCN(S(=O)(=O)c2ncn(C)c2Cl)CC1`, the cytotoxicity at 10 µM was 6.84%.
Regarding `Cc1cnc(C)c(N2CCCC(CO)(Cc3cccc(Cl)c3)C2)n1` (stereo unspecified), the cytotoxicity at 10 µM is 7.78%.
As to `CSc1ccccc1C(C(=O)O)N1CCN(Cc2ccccn2)CC1` (stereo unspecified), the cytotoxicity at 10 µM is -36.2%.
As for `O=C([C@H]1C[C@H]2OCC[C@H]2N(Cc2cccnc2)C1)N1CCCO1`, the cytotoxicity at 10 µM was -2.83%.
For the compound `N#CCCCS(=O)(=O)NC(=O)c1cccc(Cl)c1F`, the cytotoxicity at 10 µM was -2.8%.
As for `O=C(O)[C@@H]1CN(C(=O)c2ccc(F)c(F)c2)C[C@H]1c1cccc(F)c1`, the cytotoxicity at 10 µM is -113%.

Values taken from ChEMBL document CHEMBL4513216, “Probing the Open Global Health Chemical Diversity Library for Multistage-Active Starting Points for Next-Generation Antimalarials” (ACS Infect Dis, 2020).
